Assay outcomes as filed in PubChem BioAssay.
Compounds with a hit are over-represented: about 1.6% of the library has one in this group of screens.
RAD54 branch: RAD54 (human) branch migration inhibition; actives 0.14% (n = 360,000); AID 602329; inhibition, % at 10.4 µM; RAD54 Holliday junction branch migration, FAM/BHQ fluorescence;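 active = mean normalized replicate activity at least 40 and at least half of replicates scoring 40 or more; inconclusive = only one of the two criteria met; inactive = mean below 40 and under half of replicates reaching 40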;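 also: 0% = median of neutral control wells and 100% = median of positive control wells; inhibitors cause a drop in the FAM fluorescence signal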
SR-BI uptake up: enhances SR-BI lipid uptake from DiI-HDL; CHO ldlA[mSR-BI] cells, DiI-HDL uptake fluorescence, 3 h; 100 = double the neutral-control signal; activation, % at 12.5 µM; actives 0.096% (n = 320,000);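 active = mean replicate activation of at least 60% and every replicate at or above 60%; inconclusive = mean or all-replicate condition met, but not both; inactive = mean below 60% and not all replicates reaching 60%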;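 also: 0% = median plate neutral-control signal and 100% = twice that signal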
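Assay system: CHO ldlA[mSR-BI] cells, LDL receptor-null, SR-BI overexpressing; medium: Ham's F12 with 0.5% BSA, HEPES 25 mM, pH 7.4; also added: DiI-HDL 10 µg/mL; timing: 3 h uptake period with compound, 37 °C; signal: DiI fluorescence, bottom read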
PvdQ acylase: P. aeruginosa PvdQ acylase inhibition; actives 0.063% (n = 340,000); AID 488965; inhibition, % at 10 µM; purified PvdQ acylase, fluorescence plate reader; in the data active = inhibition above about 30%, passing the limit was not always enough; inconclusive = no clear call, values can overlap the other calls;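 also: 0% = vehicle neutral wells and 100% = reference inhibitor wells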
dFosB act-1: enhances mouse delta FosB homodimer DNA binding; activation, % at 25 µM; actives 0.99% (n = 340,000); purified delta FosB, TAMRA-CDK5 oligo fluorescence polarization; percent of positive-control signal above neutral wells; P13346; AID 493131;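 active = mean activation above about 17%, with every replicate also reaching it, limit read from the data, passing the limit was not always enough; inconclusive = only one of the two conditions met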
Target sequence (P13346 whole entry, looked up): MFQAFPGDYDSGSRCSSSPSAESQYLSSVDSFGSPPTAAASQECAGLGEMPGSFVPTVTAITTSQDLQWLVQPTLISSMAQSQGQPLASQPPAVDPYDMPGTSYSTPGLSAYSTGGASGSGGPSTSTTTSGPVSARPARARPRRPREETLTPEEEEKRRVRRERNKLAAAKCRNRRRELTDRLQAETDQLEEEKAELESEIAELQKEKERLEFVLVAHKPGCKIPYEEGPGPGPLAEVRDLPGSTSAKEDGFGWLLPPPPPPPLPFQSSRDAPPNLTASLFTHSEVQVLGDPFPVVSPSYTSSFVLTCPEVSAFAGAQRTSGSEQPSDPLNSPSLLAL
SR-BI DiI inh: inhibitors of mouse SR-BI mediated HDL lipid uptake; Q61009; inhibition, % at 12.5 µM; AID 488896; ldlA[mSR-BI] CHO cells, DiI-HDL uptake fluorescence, 3 h; actives 0.96% (n = 320,000);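 active = mean replicate inhibition of at least 70% and a set share of replicates each scoring 70 or more; inconclusive = meets just one of the two criteria; inactive = fails both criteria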;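 also: 0% = median of neutral control wells and 100% = median of positive control wells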
S100A4 MyoIIA: S100A4-myosin IIA interaction inhibition. S100A4/TAMRA-MyoIIA peptide fluorescence polarization. inhibition, % at 10.7 µM. actives 0.14% (n = 360,000);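 active = mean inhibition of at least 70% across replicates, with every replicate also reaching that level; inconclusive = mean inhibition reaches 70% but some replicates fall short; inactive = mean inhibition below 70%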
Target sequence (P26447 whole entry, looked up): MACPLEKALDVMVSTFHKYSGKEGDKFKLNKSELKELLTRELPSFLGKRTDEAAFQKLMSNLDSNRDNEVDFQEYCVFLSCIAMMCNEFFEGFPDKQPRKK
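incubation = readout 5 min after mixing, signal stable up to 60 min | system = S100A4 monomer protein | buffer or medium = HEPES pH 7.2 with CaCl2, KCl, NaCl, DTT, Triton | benchmarks = neutral control DMSO, positive control TFP | also added = fluorescent myosin IIA peptide, 5 nM | compound dosing = one concentration per compound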
dFosB act-2: delta FosB (mouse) homodimer activation; shares compounds with dFosB act-1; purified delta FosB, TAMRA-CDK5 oligo fluorescence polarization; normalised: neutral wells 0, positive control 100; activation, % at 24.9 µM; 2,400 tested, under 10 active;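 active = highest replicate activation at or above 34% and every replicate reaching that threshold; inconclusive = meets only one of the two criteria; inactive = meets neither criterion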;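 also: higher polarization means more probe DNA bound by delta FosB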
The depositor's hits bear a star; u = inconclusive; x = not tested or not shown.

SMILES	RAD54 branch	SR-BI uptake up	PvdQ acylase	dFosB act-1	SR-BI DiI inh	S100A4 MyoIIA	dFosB act-2
O=C(Cc1csc(-c2ccccc2)n1)NCc1ccc(F)cc1	-14.1	9.2	-11.8	-0.7	-9.2	x	x
COc1cc2[nH]c(=O)c(C(=O)NCCCN3CCCCC3)c(O)c2cc1OC	35.7	-14.7	2.6	26.3*	14.7	x	u
C[C@H](CO)N1C[C@H](C)[C@H](CN(C)C(=O)Nc2ccc(F)cc2)Oc2ncc(C#C[C@@H](C)O)cc2C1=O	1.4	x	x	x	x	9.1	x
Cc1ccc(/C=C(\C#N)C(=O)Nc2c(C)cccc2C)s1	x	36.8	0.7	0.4	-36.8	38.4	x
O=C([C@H]1[C@H](CO)[C@H]2Cn3c(ccc(C4=CCCC4)c3=O)[C@H]2N1Cc1nccs1)N1CCOCC1	6.3	x	x	x	x	8.1	x
CCOC(=O)N(C)C[C@H]1OCc2ccccc2-c2c(n(C)c3ccccc23)C(=O)N([C@@H](C)CO)C[C@H]1C	-10.1	x	x	x	x	6.3	x
CCCC#Cc1cnc2c(c1)C(=O)N([C@@H](C)CO)C[C@H](C)[C@@H](CN(C)S(=O)(=O)c1ccccc1)O2	-5.3	x	x	x	x	12.4	x
Cc1ccc(CSc2nnc(SCC(=O)N/N=C/c3c[nH]c4ccccc34)s2)cc1	0.0	-24.3	3.1	81.1*	24.3	0.7	8.5
CC1CCN(S(=O)(=O)c2ccc(C(=O)Nc3sccc3C(N)=O)cc2)CC1	3.1	-0.1	-15.0	53.0*	0.1	-0.6	3.5
Cc1ccc(-c2nc(SCC(=O)c3c(N)n(C)c(=O)n(C)c3=O)n[nH]2)cc1	x	23.1	8.8	32.3*	-23.1	-0.9	0.0
Cc1ccc(C(Sc2ccccc2)C(Cn2cncn2)C(=O)c2ccccc2)cc1 (stereo unspecified)	-1.7	x	-8.2	23.6*	-50.0	x	-0.4
COc1ccc2c3c([nH]c2c1)[C@@H](CO)N(C(=O)C1CCOCC1)CC31CN(Cc2cccc(F)c2)C1	x	x	x	x	x	-0.7	x
Cc1ccc(S(=O)(=O)N[C@H]2CC[C@@H](CCn3cc(-c4cccc(F)c4)nn3)O[C@H]2CO)cc1	3.9	x	x	x	x	-13.6	x
O=C(N/N=C/c1ccc(-c2cccc(C(F)(F)F)c2)o1)c1ccccc1O	x	-15.3	-9.5	31.6*	15.3	x	3.6
O=C(C1CCOCC1)N1C[C@@H]2[C@H](c3ccccc31)[C@H](CO)N2Cc1ccccc1	-8.8	x	x	x	x	-3.3	x
C[C@@H]1CN([C@H](C)CO)C(=O)Cc2cc(NS(=O)(=O)c3cccs3)ccc2O[C@@H]1CN(C)S(=O)(=O)c1ccc(F)cc1	-4.3	x	x	x	x	-1.2	x
COc1ccc(C2CC(c3ccccc3)=NN2C(=O)COC(=O)c2cc(S(=O)(=O)N3CCOCC3)ccc2Cl)cc1 (stereo unspecified)	x	-67.2	6.8	30.5*	67.2	4.7	2.4
CCN(CC)C(=O)c1csc(Nc2ccc(C)cc2)n1	-2.1	-18.8	-6.5	-1.0	18.8	x	x
C[C@@H]1CN([C@@H](C)CO)C(=O)Cc2cc(NC(=O)Nc3cccc4ccccc34)ccc2O[C@H]1CN(C)S(=O)(=O)c1cccs1	-6.4	x	x	x	x	x	x
CCc1ccc(NC(=O)CSc2nc(N)c(NC(=O)c3ccc(F)c(F)c3)c(=O)[nH]2)cc1	-2.0	28.1	0.4	29.4*	-28.1	10.7	3.6
O=C(Nc1ccc2c(c1)C(=O)NC2=O)c1ccc(Cl)s1	2.8	x	2.4	53.9*	x	-2.1	0.0
CCCNC(=O)Nc1ccc2c(c1)OC[C@H](C)N(C(=O)CC)C[C@@H](C)[C@@H](OC)CN(C)C2=O	3.6	x	x	x	x	-4.4	x
COc1cc(/C=N/NC(=O)c2cccc([N+](=O)[O-])c2)ccc1OCc1ccc(C)cc1	-13.6	-52.2	-6.5	49.6*	52.2	x	4.5
O=C(COC(=O)c1ccc2c(c1)C(=O)N(c1cccc3ncccc13)C2=O)c1ccc(Cl)cc1	-9.5	-12.4	5.8	65.0*	12.4	1.1	2.2
Cc1cccc(C)c1NC(=O)c1cc2c(=O)c3ccccc3oc2nc1C(F)(F)F	7.7	-17.1	-8.6	49.8*	17.1	x	-10.0
SMILES	RAD54 branch	SR-BI uptake up	PvdQ acylase	dFosB act-1	SR-BI DiI inh	S100A4 MyoIIA	dFosB act-2
Cc1noc(C)c1NC(=O)Nc1ccc2c(c1)C(=O)N([C@H](C)CO)C[C@H](C)[C@H](CN(C)C(=O)Nc1ccc3c(c1)OCO3)OCCCC[C@@H](C)O2	-1.8	x	x	x	x	15.9	x
N#CCCn1cc(/C=N/NC(N)=S)c(-c2ccc(-c3ccccc3)cc2)n1	x	-39.0	7.3	27.5*	39.0	-7.0	3.8
COc1ccc(CC(N)c2csc(Nc3ccc(C(=O)c4ccccc4)cc3)n2)cc1 (stereo unspecified)	-4.2	x	x	x	x	17.3	x
C[C@H]1CN([C@@H](C)CO)C(=O)c2cc(NS(=O)(=O)c3ccc(F)cc3)ccc2O[C@H]1CN(C)C(=O)NC1CCCCC1	2.8	x	x	x	x	6.5	x
COc1ccccc1S(=O)(=O)N[C@@H]1C=C[C@H](CC(=O)N2CCCCC2)O[C@@H]1CO	2.0	x	x	x	x	-1.4	x
Cc1cccc(S(=O)(=O)N[C@@H]2CC[C@@H](CCn3cc(-c4ccccn4)nn3)O[C@@H]2CO)c1	-2.4	x	x	x	x	2.1	x
Nc1nonc1-n1nnc(C(=O)N/N=C/c2cccc(F)c2)c1-c1ccc2c(c1)OCO2	7.4	-19.8	-2.1	37.3*	19.8	2.2	2.7
O=C(N/N=C/c1ccc2c(c1)OCO2)c1ccc(NC(=O)c2ccccc2Cl)cc1	0.4	-72.7	10.4	22.6*	u	-2.8	-4.7
CN1CCN(S(=O)(=O)c2cccc(C(=O)Oc3ccc(C(C)(C)C)cc3)c2)CC1	5.4	23.1	6.7	23.1*	-23.1	-3.0	0.2
O=C(Cn1nnc(-c2ccccc2Cl)n1)N/N=C/c1ccc2c(c1)OCO2	5.0	36.5	6.3	23.6*	-36.5	x	-1.0
CCCC#Cc1cnc2c(c1)C(=O)N([C@H](C)CO)C[C@H](C)[C@H](CN(C)S(=O)(=O)c1cccc(OC)c1)O2	1.1	x	x	x	x	-13.9	x
Cc1noc(C(=O)Nc2ccc(F)c(Cl)c2)c1Cl	12.1	2.9	-2.1	24.0*	-2.9	0.3	3.8
CCCc1cc(=O)[nH]c(SCC(=O)Nc2ccccc2C#N)n1	-9.6	x	-30.2	-6.8	-3.2	x	x
COc1ccc2c3c([nH]c2c1)[C@H](CO)N(Cc1ccccc1)CC31CN(C)C1	x	x	x	x	x	-5.9	x
CN1CCN(S(=O)(=O)c2ccc(Sc3nc4ccccc4[nH]3)c3nsnc23)CC1	-6.6	12.2	-12.4	40.4*	-12.2	x	-7.9
C[C@@H]1CCCCO[C@H](CN(C)S(=O)(=O)c2ccccc2)[C@H](C)CN([C@@H](C)CO)C(=O)c2cc(NS(=O)(=O)c3cn(C)cn3)ccc2O1	-5.2	x	x	x	x	1.7	x
O=C(NC(=S)Nc1nc(-c2cccc([N+](=O)[O-])c2)cs1)c1cc(Cl)ccc1Cl	-7.8	-23.6	23.2	-4.0	23.6	-2.4	x
